Results published in ChEMBL document CHEMBL3232847, “Discovery of 6-phenylpyrimido[4,5-b][1,4]oxazines as potent and selective acyl CoA:diacylglycerol acyltransferase 1 (DGAT1) inhibitors with in vivo efficacy in rodents” (J Med Chem, 2014).
pIC50: −log10 of the molar value. One block for each compound: values may come before it. Active and inactive are the calls of the source. No cut-off for these calls is given here.

Tests used:
[1] = AUC in CD1 mouse at 0.3 mg/kg, po; format: ADME, organism-based; parameters: dose 0.3 mg/kg, route oral; details: plasma
Cytochrome P450 1A2 = target: T1, Cytochrome P450 1A2 (Homo sapiens, UniProt P05177); test: Inhibition of CYP1A2 (unknown origin) at 10 uM; format: ADME
T1 sequence (P05177 whole entry): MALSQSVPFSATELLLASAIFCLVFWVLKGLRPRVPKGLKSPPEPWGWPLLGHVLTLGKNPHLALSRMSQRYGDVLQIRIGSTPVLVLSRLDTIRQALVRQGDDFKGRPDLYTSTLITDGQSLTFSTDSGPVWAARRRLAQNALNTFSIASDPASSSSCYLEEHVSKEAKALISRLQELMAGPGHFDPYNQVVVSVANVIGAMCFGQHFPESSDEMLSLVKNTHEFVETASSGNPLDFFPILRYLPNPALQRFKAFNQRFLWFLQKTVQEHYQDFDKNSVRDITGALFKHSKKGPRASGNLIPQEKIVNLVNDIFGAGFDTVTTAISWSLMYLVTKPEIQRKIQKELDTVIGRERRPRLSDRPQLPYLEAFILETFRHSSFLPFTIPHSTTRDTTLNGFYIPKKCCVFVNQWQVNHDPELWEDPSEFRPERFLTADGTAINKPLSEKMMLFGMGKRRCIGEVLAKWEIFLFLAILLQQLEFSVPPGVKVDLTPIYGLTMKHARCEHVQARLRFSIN

Cytochrome P450 2D6 = Cytochrome P450 2D6 (Homo sapiens, UniProt P10635); test: Inhibition of CYP2D6 (unknown origin) at 10 uM; format: ADME
Cytochrome P450 2D6, sequence (P10635 whole entry): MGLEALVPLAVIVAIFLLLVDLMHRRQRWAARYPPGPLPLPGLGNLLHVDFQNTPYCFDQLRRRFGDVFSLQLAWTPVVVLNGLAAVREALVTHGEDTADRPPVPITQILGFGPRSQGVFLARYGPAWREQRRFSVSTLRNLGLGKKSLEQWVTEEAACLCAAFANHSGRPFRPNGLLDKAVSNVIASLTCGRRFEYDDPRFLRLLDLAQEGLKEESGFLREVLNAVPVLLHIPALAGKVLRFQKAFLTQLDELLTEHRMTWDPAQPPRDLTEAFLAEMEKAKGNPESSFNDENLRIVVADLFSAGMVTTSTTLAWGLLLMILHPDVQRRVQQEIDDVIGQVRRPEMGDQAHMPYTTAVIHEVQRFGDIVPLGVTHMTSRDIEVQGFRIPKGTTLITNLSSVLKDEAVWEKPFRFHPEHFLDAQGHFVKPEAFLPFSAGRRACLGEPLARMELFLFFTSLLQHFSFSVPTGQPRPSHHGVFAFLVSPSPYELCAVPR

Cytochrome P450 2C9 = Cytochrome P450 2C9 (Homo sapiens, UniProt P11712); test: Inhibition of CYP2C9 (unknown origin) at 10 uM; format: ADME
Cytochrome P450 2C9, sequence (P11712 whole entry): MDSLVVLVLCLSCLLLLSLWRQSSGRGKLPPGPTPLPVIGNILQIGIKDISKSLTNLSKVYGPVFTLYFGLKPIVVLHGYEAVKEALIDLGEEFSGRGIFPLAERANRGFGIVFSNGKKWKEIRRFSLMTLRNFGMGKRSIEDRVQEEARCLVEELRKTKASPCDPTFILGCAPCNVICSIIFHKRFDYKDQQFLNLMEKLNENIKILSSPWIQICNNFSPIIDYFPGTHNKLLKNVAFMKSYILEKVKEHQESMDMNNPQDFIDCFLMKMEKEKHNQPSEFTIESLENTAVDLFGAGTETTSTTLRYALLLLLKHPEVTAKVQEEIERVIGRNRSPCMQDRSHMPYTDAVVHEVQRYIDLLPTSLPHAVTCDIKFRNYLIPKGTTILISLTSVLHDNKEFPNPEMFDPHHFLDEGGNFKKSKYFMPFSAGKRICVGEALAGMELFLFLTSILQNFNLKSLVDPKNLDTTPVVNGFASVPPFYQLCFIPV

Cytochrome P450 3A4 = Cytochrome P450 3A4 (Homo sapiens, UniProt P08684); test: Inhibition of CYP3A4 (unknown origin) at 10 uM; format: ADME
Cytochrome P450 3A4, sequence (P08684 whole entry): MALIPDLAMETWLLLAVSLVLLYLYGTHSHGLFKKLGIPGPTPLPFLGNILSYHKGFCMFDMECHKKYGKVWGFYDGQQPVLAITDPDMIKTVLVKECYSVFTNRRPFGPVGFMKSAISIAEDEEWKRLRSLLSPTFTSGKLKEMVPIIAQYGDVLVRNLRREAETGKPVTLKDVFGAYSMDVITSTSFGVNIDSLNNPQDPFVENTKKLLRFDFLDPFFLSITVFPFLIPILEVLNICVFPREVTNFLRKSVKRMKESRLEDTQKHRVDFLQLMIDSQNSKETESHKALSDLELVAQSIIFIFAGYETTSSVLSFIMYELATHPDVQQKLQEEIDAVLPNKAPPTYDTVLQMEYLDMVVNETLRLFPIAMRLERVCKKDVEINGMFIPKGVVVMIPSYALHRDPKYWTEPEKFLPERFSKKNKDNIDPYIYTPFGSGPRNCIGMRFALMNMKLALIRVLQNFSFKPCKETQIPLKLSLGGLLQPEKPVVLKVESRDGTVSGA

[2] = Inhibition of mouse liver microsomal GPAT by TLC technique in presence of glycerol-3-phosphate and [14C] palmitoyl CoA
Mus musculus [3] = test: Reduction in plasma triglyceride level in po dosed C57BL/6J mouse compound treated 30 mins prior to olive oil administration measured 3 hrs post olive oil administration relative to vehicle-treated control; format: functional, organism-based
Method in brief: (§1)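 Animals received vehicle or compound by oral gavage, then olive oil (5 mL/kg) by oral gavage 30 min later. Plasma triglycerides were measured before dosing and 3 h after the oil. The read-out was the change in TG from pre-dose, compared with vehicle-treated animals.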

Mus musculus [4] = test: Reduction in plasma triglyceride level in C57BL/6J mouse at 0.1 mg/kg, po treated 30 mins prior to olive oil administration measured 3 hrs post olive oil administration relative to vehicle-treated control; format: functional; parameters: scale not given: the % may be the effect or the level left; method in brief: as §1
[5] = AUC in C57BL/6J mouse at 0.3 mg/kg, po; format: ADME, organism-based; parameters: dose 0.3 mg/kg, route oral; details: plasma
[6] = Oral bioavailability in cynomolgus monkey at 5 mg/kg; format: ADME, organism-based, Macaca fascicularis; details: in vivo
[7] = AUC in Sprague-Dawley rat at 10 mg/kg, po qd; format: ADME, organism-based; parameters: dose 10 mg/kg, route oral; details: plasma
Method in brief: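 Sprague-Dawley rats dosed orally once daily for 14 days in a multiple-dose toxicity study at 10, 30 or 100 mg/kg. Plasma exposure was reported as AUC, and clinical and histopathological findings were recorded.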

Cynomolgus monkey [8] = test: Toxicity in cynomolgus monkey assessed as elevation of ALT level at 10 to 30 mg/kg/day, po qd by 21-day multiple-dose toxicity study relative to control; format: organism-based, Macaca fascicularis; parameters: route oral; details: in vivo
Method in brief: (§2)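 Cynomolgus monkeys were dosed po once daily at 10 and 30 mg/kg for 21 days. ALT and AST levels, QTc intervals, and clinical and histopathological findings were assessed, and plasma AUC was recorded for each dose.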

Cynomolgus monkey [9] = test: Toxicity in cynomolgus monkey assessed as elevation of change in histopathological parameters at 10 to 30 mg/kg/day, po qd by 21-day multiple-dose toxicity study relative to control; format: organism-based, Macaca fascicularis; parameters: route oral; details: in vivo; method in brief: as §2
[10] = Clearance in CD1 mouse at 0.5 mg/kg, iv; format: ADME, organism-based; parameters: dose 0.5 mg/kg, route intravenous; details: in vivo
[11] = Volume of distribution at steady state in CD1 mouse at 0.5 mg/kg, iv; format: ADME, organism-based; parameters: dose 0.5 mg/kg, route intravenous; details: in vivo, read-out: Vdss
[12] = Half life in CD1 mouse at 0.5 mg/kg, iv; format: ADME, organism-based; parameters: dose 0.5 mg/kg, route intravenous; details: in vivo
[13] = Half life in Sprague-Dawley rat at 1 mg/kg, iv; format: ADME, organism-based; parameters: dose 1 mg/kg, route intravenous; details: in vivo
[14] = AUC in Sprague-Dawley rat at 2 mg/kg, po; format: ADME, organism-based; parameters: dose 2 mg/kg, route oral; details: plasma
[15] = Clearance in beagle dog at 0.5 mg/kg, iv; format: ADME, organism-based, Canis lupus familiaris; parameters: dose 0.5 mg/kg, route intravenous; details: in vivo
[16] = Volume of distribution at steady state in beagle dog at 0.5 mg/kg, iv; format: ADME, organism-based, Canis lupus familiaris; parameters: dose 0.5 mg/kg, route intravenous; details: in vivo, read-out: Vdss
[17] = Half life in beagle dog at 0.5 mg/kg, iv; format: ADME, organism-based, Canis lupus familiaris; parameters: dose 0.5 mg/kg, route intravenous; details: in vivo
[18] = Clearance in rhesus monkey at 0.2 mg/kg, iv; format: ADME, organism-based, Macaca mulatta; parameters: dose 0.2 mg/kg, route intravenous; details: in vivo
[19] = Half life in rhesus monkey at 0.2 mg/kg, iv; format: ADME, organism-based, Macaca mulatta; parameters: dose 0.2 mg/kg, route intravenous; details: in vivo
Mus musculus [20] = test: Reduction in plasma triglyceride level in C57BL/6J mouse at 0.3 mg/kg, po treated 30 mins prior to olive oil administration measured 3 hrs post olive oil administration relative to vehicle-treated control; format: functional; parameters: scale not given: the % may be the effect or the level left; method in brief: as §1
Rattus norvegicus [21] = test: Reduction in plasma triglyceride level in Sprague-Dawley rat at 0.1 mg/kg, po treated 30 mins prior to olive oil administration measured 3 hrs post olive oil administration relative to vehicle-treated control; format: functional; parameters: scale not given: the % may be the effect or the level left; method in brief: as §1
Rattus norvegicus [22] = test: Reduction in plasma triglyceride level in Sprague-Dawley rat at 0.3 mg/kg, po treated 30 mins prior to olive oil administration measured 3 hrs post olive oil administration relative to vehicle-treated control; format: functional; parameters: scale not given: the % may be the effect or the level left; method in brief: as §1
Rattus norvegicus [23] = test: Reduction in plasma triglyceride level in po dosed Sprague-Dawley rat compound treated 30 mins prior to olive oil administration measured 3 hrs post olive oil administration relative to vehicle-treated control; format: functional, organism-based; method in brief: as §1
Rattus norvegicus [24] = test: Toxicity in Sprague-Dawley rat assessed as sebaceous gland atrophy at 100 mg/kg, po by 14-day multiple-dose toxicity study; format: organism-based; parameters: dose 100 mg/kg, route oral; details: in vivo
Method in brief: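 Sprague−Dawley rats were dosed po once daily for 14 days. Clinical and histopathological findings were assessed, and plasma AUC was recorded for each dose.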

[25] = AUC in Sprague-Dawley rat at 30 mg/kg, po; format: ADME, organism-based; parameters: dose 30 mg/kg, route oral; details: plasma
[26] = Drug metabolism in Sprague-Dawley rat liver S9 fraction assessed as 2-hydroxy compound formation by MS/MS analysis; format: ADME, subcellular
[27] = target: T2, Diacylglycerol O-acyltransferase 2 (Homo sapiens) (UniProt Q96PD7); test: Inhibition of human liver flag-tagged DGAT2 expressed in baculovirus infected insect cells up to 10 uM after 2 hrs by SPA
T2 sequence (whole entry): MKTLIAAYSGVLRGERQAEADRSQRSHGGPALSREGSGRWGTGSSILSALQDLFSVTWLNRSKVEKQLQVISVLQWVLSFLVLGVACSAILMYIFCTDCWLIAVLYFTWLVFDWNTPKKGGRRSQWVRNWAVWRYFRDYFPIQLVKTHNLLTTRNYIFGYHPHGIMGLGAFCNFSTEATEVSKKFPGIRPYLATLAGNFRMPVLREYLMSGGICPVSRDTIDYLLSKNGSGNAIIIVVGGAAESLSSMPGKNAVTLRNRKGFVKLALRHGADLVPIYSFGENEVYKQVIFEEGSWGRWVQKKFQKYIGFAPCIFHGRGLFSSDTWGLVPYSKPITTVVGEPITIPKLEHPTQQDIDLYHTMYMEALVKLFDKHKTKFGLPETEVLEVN

[28] = Clearance in Sprague-Dawley rat at 1 mg/kg, iv; format: ADME, organism-based; parameters: dose 1 mg/kg, route intravenous; details: in vivo

- AUC [1]: 341 ng·h/mL
- inhibition (INH) (Cytochrome P450 1A2): Not Active
- inhibition (INH) (Cytochrome P450 2D6): Not Active
- inhibition (INH) (Cytochrome P450 2C9): Not Active
- inhibition (INH) (Cytochrome P450 3A4): Not Active
- pIC50 [2]: < 5.00
- AUC [5]: 0.65 µM·h
- bioavailability [6]: 99%
- AUC [7]: 11 µM·h
- clearance [10]: 7.5 mL/min/kg
- Vd [11]: 2.8 L/kg
- half-life [12]: 4.4 h
Compound: CC1(C)Oc2nc(C(F)(F)F)nc(N)c2N=C1c1ccc2c(c1)CC[C@]21CC[C@@H](CC(=O)O)CC1
- Activity (Mus musculus [3]): Dose-dependent effect
- Activity (Mus musculus [4]): 99.7%
- Activity (Cynomolgus monkey [8]): Non-toxic
- Activity (Cynomolgus monkey [9]): Non-toxic

- half-life [13]: 1.7 h
- AUC [14]: 1010 ng·h/mL
- clearance [15]: 11 mL/min/kg
- Vd [16]: 1.9 L/kg
- half-life [17]: 2.4 h
- clearance [18]: 3.67 mL/min/kg
- half-life [19]: 1.8 h
- inhibition (INH) (Cytochrome P450 1A2): Not Active
- inhibition (INH) (Cytochrome P450 2D6): Not Active
- inhibition (INH) (Cytochrome P450 2C9): Not Active
- inhibition (INH) (Cytochrome P450 3A4): Not Active
- AUC [25]: 913 µM·h
- Drug metabolism [26]: metabolite_detected
- inhibition [27]: inactive
- AUC [5]: 2.6 µM·h
- clearance [10]: 1.83 mL/min/kg
- Vd [11]: 0.79 L/kg
- half-life [12]: 4.7 h
- clearance [28]: 9.17 mL/min/kg
Compound: CC1(C)Oc2ncnc(N)c2N=C1c1ccc([C@H]2CC[C@H](CC(=O)O)CC2)cc1
- Activity (Mus musculus [20]): 93%
- Activity (Rattus norvegicus [21]): 68%
- Activity (Rattus norvegicus [22]): 88%
- Activity (Rattus norvegicus [23]): Dose-dependent effect
- Activity (Rattus norvegicus [24]): Toxic
